Reference: ChEMBL document CHEMBL1150046, “Three new cyclic peroxides from the marine sponge Plakortis aff simplex” (2003)

Assays:
Format in all cases: functional
LoVo [1] = test: Growth inhibition of human LoVo after 72 hrs by SRB assay
In short: (§1)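 Cells kept in RPMI 1640 with 10% FBS, 2 mM L-glutamine, penicillin and streptomycin at 37 °C, 5% CO2. They were seeded at 5000 per well and allowed to attach in drug-free medium (24 h; also stated as 18 h). Compound dilutions in DMSO/EtOH were added for 72 h. Cells were fixed with cold TCA, stained with SRB, solubilised in Tris and read at 490 nm.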

SK-OV-3 = test: Growth inhibition of human SKOV3 cells after 72 hrs by SRB assay; conditions: SK-OV-3, 72 h; in short: as §1
A549 = test: Growth inhibition of human A549 after 72 hrs by SRB assay; conditions: A549, 72 h; in short: as §1
PANC-1 = test: Growth inhibition of human PANC1 cells after 72 hrs by SRB assay; conditions: PANC-1, 72 h; in short: as §1
K562 = test: Growth inhibition of human K562 cells after 72 hrs by SRB assay; conditions: K562, 72 h; in short: as §1
SK-BR-3 = test: Growth inhibition of human SKBR3 cells after 72 hrs by SRB assay; conditions: SK-BR-3, 72 h; in short: as §1
[2] = Growth inhibition of human IGROV-ET cells after 72 hrs by SRB assay; in short: as §1
SK-MEL-28 = test: Growth inhibition of human SK-MEL-28 cells after 72 hrs by SRB assay; conditions: SK-MEL-28, 72 h; in short: as §1
DU-145 = test: Growth inhibition of human DU145 cells after 72 hrs by SRB assay; conditions: DU-145, 72 h; in short: as §1
HT-29 = test: Growth inhibition of human HT-29 cells after 72 hrs by SRB assay; conditions: HT-29, 72 h; in short: as §1
LNCaP = test: Growth inhibition of human LNCAP cells after 72 hrs by SRB assay; in short: as §1
[3] = Growth inhibition of human IGROV cells after 72 hrs by SRB assay; in short: as §1
LoVo [4] = test: Growth inhibition of human Doxorubicin-resistant LoVo cells after 72 hrs by SRB assay; in short: as §1
[5] = read-out: LC50 (the source's name)

C[C@]1(CCCCCCCCCCc2ccccc2)C[C@](C)(CC(=O)O)OO1 [ANDAVADOIC ACID]
GI50 (LoVo [1]): 635 nM
TGI (LoVo [1]): 1210 nM
CC50 (LoVo [1]; [5]): 2310 nM
GI50 (SK-OV-3): 698 nM
TGI (SK-OV-3): 1120 nM
CC50 (SK-OV-3; [5]): 1810 nM
GI50 (A549): 714 nM
TGI (A549): 1290 nM
CC50 (A549; [5]): 2330 nM
GI50 (PANC-1): 526 nM
TGI (PANC-1): 961 nM
CC50 (PANC-1; [5]): 1750 nM
GI50 (K562): 497 nM
TGI (K562): 1010 nM
CC50 (K562; [5]): 2070 nM
GI50 (SK-BR-3): 914 nM
TGI (SK-BR-3): 1690 nM
CC50 (SK-BR-3; [5]): 2660 nM
GI50 [2]: 133 nM
TGI [2]: 390 nM
CC50 [2, 5]: 1340 nM
GI50 (SK-MEL-28): 698 nM
TGI (SK-MEL-28): 1140 nM
CC50 (SK-MEL-28; [5]): 1860 nM
GI50 (DU-145): 627 nM
TGI (DU-145): 991 nM
CC50 (DU-145; [5]): 1560 nM
GI50 (HT-29): 643 nM
TGI (HT-29): 1130 nM
CC50 (HT-29; [5]): 1980 nM
GI50 (LNCaP): 478 nM
TGI (LNCaP): 863 nM
CC50 (LNCaP; [5]): 1560 nM
GI50 [3]: 102 nM
TGI [3]: 261 nM
CC50 [3, 5]: 1830 nM
GI50 (LoVo [4]): 539 nM
TGI (LoVo [4]): 951 nM
CC50 (LoVo [4]; [5]): 1680 nM
